A short description of test [1]: Growth inhibition of human KB/S cells after 72 hrs by MTT assay. The class given is functional. The gist of the method: (§1)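 Cytotoxicity run by a previously reported procedure, with vincristine and cisplatin as positive controls.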
In general terms: Formazan colour is commonly taken as a measure of viable cells.

The test system of test [2] is KB/VJ300. The test can be described thus: Growth inhibition of human KB/VJ300 cells after 72 hrs by MTT assay. The class given is functional, cell-based. The conditions noted are these: KB/VJ300, 72 h. Put shortly:
as §1

The next test deals with PC-3. The test can be described thus: Growth inhibition of human PC3 cells after 72 hrs by MTT assay. It is filed as functional, cell-based. The conditions noted are these: PC-3, 72 h. The gist of the method: as §1
The subject of another test is LNCaP. The test can be described thus: Growth inhibition of human LNCAP cells after 72 hrs by MTT assay. The class given is functional, cell-based. Put shortly:
as §1

The test system of another test is MCF7. The test can be described thus: Growth inhibition of human MCF7 cells after 72 hrs by MTT assay. The class given is functional, cell-based. The conditions noted are these: MCF7, 72 h. Put shortly:
as §1

A further test relates to MDA-MB-231. The test can be described thus: Growth inhibition of human MDA-MB-231 cells after 72 hrs by MTT assay. It is filed as functional, cell-based. The conditions noted are these: MDA-MB-231, 72 h. Put shortly: as §1
For a further test, the system named is A549. Nature of the test: Growth inhibition of human A549 cells after 72 hrs by MTT assay. It is filed as functional, cell-based. The conditions noted are these: A549, 72 h. The gist of the method:
as §1

A further test concerns HCT-116. Nature of the test: Growth inhibition of human HCT116 cells after 72 hrs by MTT assay. The class given is functional, cell-based. The conditions noted are these: HCT-116, 72 h. Put shortly: as §1
The next test concerns HT-29. The test can be described thus: Growth inhibition of human HT-29 cells after 72 hrs by MTT assay. The class given is functional, cell-based. The conditions noted are these: HT-29, 72 h. Put shortly:
as §1

In test [3] the test system is KB/VJ300. Nature of the test: Growth inhibition of human KB/VJ300 cells after 72 hrs in presence of vincristine by MTT assay. The class given is functional, cell-based. The conditions noted are these: KB/VJ300, 72 h. The gist of the method:
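Vincristine-resistant KB/VJ300 cells were exposed to test compound together with vincristine at 0.1 μg/mL, a multidrug-resistance reversal set-up. Cytotoxicity was run by a previously reported procedure, with vincristine and cisplatin as positive controls.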

One may read the IC50 as the concentration at which inhibition is half-maximal. Consider `C/C=C1/CN(C)[C@H]2Cc3c([nH]c4ccccc34)[C@@H](c3cc4[nH]c5c(c4cc3OC)CCN3C[C@H]4C[C@H](CC)[C@H]3[C@H]5C4)C[C@H]1[C@@H]2C(=O)OC`, for which the IC50 in test [1] was 5.3 µM; in the test on KB/VJ300 [2], 5 µM; with PC-3, 2.8 µM; in the test on LNCaP it was > 10 µM; with MCF7 it was 6 µM; with MDA-MB-231, 2.5 µM. Moreover, the 50% inhibitory concentration (IC50) was 6.8 µM in the test with A549, 1.6 µM with HCT-116, 0.93 µM with HT-29 and 7 µM with KB/VJ300 [3].

Regarding `C/C=C1/CN(C)[C@H]2Cc3c([nH]c4ccccc34)[C@@H](c3cc4c(cc3OC)C(=O)[C@@]3(CCN5C[C@H]6C[C@H](CC)[C@H]5[C@H]3C6)N4)C[C@H]1[C@@H]2C(=O)OC`, the IC50 in test [1] came to 8.3 µM; with KB/VJ300 [2], 9.1 µM; with PC-3, 8.8 µM; with LNCaP, 10 µM; with MCF7, 9.4 µM; in the test on MDA-MB-231, 7.7 µM. Besides, the half-maximal inhibitory concentration (IC50) in the test with A549 came out at 9.1 µM; with HCT-116 it was 7.1 µM; in the test with HT-29, 2.9 µM; with KB/VJ300 [3], 3.3 µM.

For `C/C=C1/CN(C)[C@H]2Cc3c([nH]c4ccccc34)[C@@H](c3c(OC)ccc4[nH]c5c(c34)CCN3C[C@H]4C[C@H](CC)[C@H]3[C@H]5C4)C[C@H]1[C@@H]2C(=O)OC`, the IC50 in test [1] is > 10 µM; with KB/VJ300 [2], 10 to 30 µM; in the test on PC-3 it was 7.7 µM; in the test with LNCaP, > 10 µM; with MCF7 it was > 10 µM; in the test with MDA-MB-231 it was 4.6 µM. Further, the half-inhibitory concentration (IC50) is > 10 µM in the test on A549, 7.4 µM in the test on HCT-116, 1.9 µM with HT-29 and 9 to 9.6 µM in the test with KB/VJ300 [3].

With `CC[C@@H]1CN(C)[C@H]2Cc3c([nH]c4ccccc34)[C@@H](c3cc4[nH]c5c(c4cc3OC)CCN3C[C@H]4C[C@H]([C@@H](C)O)[C@H]3[C@H]5C4)C[C@H]1[C@@H]2C(=O)OC`, the IC50 was 8 µM in test [1]; 8.1 µM in the test with KB/VJ300 [2]; 6.9 µM in the test with PC-3; > 10 µM with LNCaP; 9.3 µM in the test on MCF7; 3.6 µM in the test with MDA-MB-231. The IC50 in the test with A549 turned out to be 9.6 µM; with HCT-116 it was 3.5 µM; in the test on HT-29 it was 2.4 µM; in the test on KB/VJ300 [3] it was 8.6 µM.

`CC[C@@H]1CN(C)[C@H]2Cc3c([nH]c4ccccc34)[C@@H](c3cc4c(cc3OC)C(=O)[C@@]3(CCN5C[C@H]6C[C@H](CC)[C@H]5[C@H]3C6)N4)C[C@H]1[C@@H]2C(=O)OC`: the IC50 is > 10 µM in [1]; > 10 µM with KB/VJ300 [2]; 8.1 µM with PC-3; > 10 µM in the test with LNCaP; 7.5 µM in the test on MCF7; 3.3 µM in the test with MDA-MB-231. Further, the concentration for half-maximal inhibition (IC50) in the test on A549 is 8.4 µM; with HCT-116 it was 7.8 µM; in the test with HT-29, 1.8 µM; in the test on KB/VJ300 [3], 5.1 µM.

On to `CC[C@@H]1CN(C)[C@H]2Cc3c([nH]c4ccccc34)[C@@H](c3cc4[nH]c5c(c4cc3OC)CCN3C[C@H]4C[C@H](CC)[C@H]3[C@H]5C4)C[C@H]1[C@@H]2C(=O)OC`, for which the half-maximal inhibitory concentration (IC50) was 8 µM in test [1]; 8.3 µM in the test with KB/VJ300 [2]; 3.5 µM in the test with PC-3; > 10 µM in the test on LNCaP; 3.4 µM in the test on MCF7; 2.8 µM in the test with MDA-MB-231. Further, the 50% inhibitory concentration (IC50) was > 10 µM with A549, 2.9 µM in the test with HCT-116, 0.92 µM in the test with HT-29 and 9.3 µM in the test on KB/VJ300 [3].

As for `C/C=C1/CN(C)[C@H]2Cc3c([nH]c4ccccc34)[C@@H](c3cc4c(cc3OC)[C@@]3(O)CCN5C[C@H]6C[C@H](CC)[C@H]5[C@@H](C6)C3=N4)C[C@H]1[C@@H]2C(=O)OC`, the half-maximal inhibitory concentration (IC50) is > 10 µM in test [1]; 10 to 30 µM in the test on KB/VJ300 [2]; 5.6 µM with PC-3; > 10 µM in the test on LNCaP; > 10 µM with MCF7; > 10 µM in the test on MDA-MB-231. For the same compound, the IC50 in the test on A549 was > 10 µM; with HCT-116 it was 9.7 µM; in the test on HT-29, 7.2 µM; with KB/VJ300 [3], 9 to 9.2 µM.

In the case of `C/C=C1/CN2CC[C@]34C(=C(C=O)C1C[C@H]23)Nc1cc([C@H]2C[C@@H]3/C(=C\C)CN(C)[C@@H](Cc5c2[nH]c2ccccc52)[C@H]3C(=O)OC)ccc14`, the IC50 in test [1] was > 10 µM; with KB/VJ300 [2], > 10 µM; with PC-3, 5.4 µM; in the test on LNCaP it was > 10 µM; in the test with MCF7 it was 8.6 µM; in the test with MDA-MB-231, 4.5 µM. In addition, the IC50 with A549 is 9.2 µM; with HCT-116 it was 6.7 µM; in the test on HT-29 it was 1.3 µM; in the test with KB/VJ300 [3], > 10 µM.

`C/C=C1/CN(C)[C@H]2Cc3c([nH]c4ccccc34)[C@@H](c3cc4[nH]c5c(c4cc3OC)CCN3C[C@H]4C[C@H]([C@@H](C)O)[C@H]3[C@H]5C4)C[C@H]1[C@@H]2C(=O)OC`: the half-maximal inhibitory concentration (IC50) in test [1] is 8.2 µM; with KB/VJ300 [2], 7.2 µM; in the test on PC-3, 5.7 µM; in the test with LNCaP, > 10 µM; in the test on MCF7, 8.8 µM; with MDA-MB-231, 3.9 µM. The half-maximal inhibitory concentration (IC50) with A549 is 9.7 µM; with HCT-116, 3 µM; in the test with HT-29, 1.2 µM; with KB/VJ300 [3] it was > 10 µM.

With `COc1ccc(CCN(C)CCCC(C#N)(c2ccc(OC)c(OC)c2)C(C)C)cc1OC` (stereo not given) [VERAPAMIL], the IC50 in [1] is > 10 µM; in the test with KB/VJ300 [2] it was > 10 µM; in the test with KB/VJ300 [3], 4.6 µM.

As for `CC[C@]1(O)C[C@H]2CN(CCc3c([nH]c4ccccc34)[C@@](C(=O)OC)(c3cc4c(cc3OC)N(C=O)[C@H]3[C@@](O)(C(=O)OC)[C@H](OC(C)=O)[C@]5(CC)C=CCN6CC[C@]43[C@@H]65)C2)C1` [VINCRISTINE], the IC50 in [1] is 0.0024 µM; with KB/VJ300 [2], 6.6 µM.

The values above are taken from ChEMBL document CHEMBL4431302, “Vobatensines A-F, Cytotoxic Iboga-Vobasine Bisindoles from Tabernaemontana corymbosa” (J Nat Prod, 2016).
